# ChEMBL document CHEMBL1154321, “Benzoxazole piperidines as selective and potent somatostatin receptor subtype 5 antagonists” (Bioorg Med Chem Lett, 2009)
# Legend:
# [1] = biological target: T1, Somatostatin receptor type 5 (Homo sapiens, UniProt P35346); test: Displacement of SST14 from human recombinant SST5 receptor expressed in CHO cells by radioligand binding assay; assay type: cell-based
# Procedure, shortened: (§1)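 Membranes prepared by sonication from cells expressing the SST receptor subtype, incubated with radiolabeled 11-Tyr SST-14 tracer and test compound at varying concentrations; non-labeled SST-14 defined non-specific binding. Incubation stopped by glass-fiber filtration, bound radioactivity counted; IC50 for half-maximal binding inhibition estimated and Ki derived.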
# [2] = biological target: Somatostatin receptor type 1 (Homo sapiens, UniProt P30872); test: Displacement of SST14 from human recombinant SST1 receptor; procedure, shortened: as §1
# Sequence of Somatostatin receptor type 1 (P30872 whole entry): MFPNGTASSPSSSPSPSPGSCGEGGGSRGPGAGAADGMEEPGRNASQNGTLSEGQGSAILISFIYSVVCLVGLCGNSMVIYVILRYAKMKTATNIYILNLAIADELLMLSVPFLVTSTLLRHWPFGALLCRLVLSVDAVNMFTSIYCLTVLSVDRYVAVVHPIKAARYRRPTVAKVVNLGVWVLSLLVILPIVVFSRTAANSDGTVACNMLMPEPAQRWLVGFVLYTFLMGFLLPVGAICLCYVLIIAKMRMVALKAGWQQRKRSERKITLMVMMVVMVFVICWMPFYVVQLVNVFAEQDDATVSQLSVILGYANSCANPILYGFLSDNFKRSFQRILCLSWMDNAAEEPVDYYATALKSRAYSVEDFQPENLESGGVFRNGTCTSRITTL
# [3] = biological target: Somatostatin receptor type 2 (Homo sapiens, UniProt P30874); test: Displacement of SST14 from human recombinant SST2 receptor; procedure, shortened: as §1
# Sequence of Somatostatin receptor type 2 (P30874 whole entry): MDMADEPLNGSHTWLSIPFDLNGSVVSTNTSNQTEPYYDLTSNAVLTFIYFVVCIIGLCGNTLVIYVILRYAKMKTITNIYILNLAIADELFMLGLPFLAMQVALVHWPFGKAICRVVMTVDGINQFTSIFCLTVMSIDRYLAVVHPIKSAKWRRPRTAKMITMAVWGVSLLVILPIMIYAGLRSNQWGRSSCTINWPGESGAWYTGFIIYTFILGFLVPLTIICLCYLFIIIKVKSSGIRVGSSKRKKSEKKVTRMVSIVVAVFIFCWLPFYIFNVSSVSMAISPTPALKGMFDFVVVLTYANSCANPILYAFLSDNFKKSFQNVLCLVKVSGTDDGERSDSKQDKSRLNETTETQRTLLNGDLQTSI
# [4] = biological target: Somatostatin receptor type 3 (Homo sapiens, UniProt P32745); test: Displacement of SST14 from human recombinant SST3 receptor; procedure, shortened: as §1
# Sequence of Somatostatin receptor type 3 (P32745 whole entry): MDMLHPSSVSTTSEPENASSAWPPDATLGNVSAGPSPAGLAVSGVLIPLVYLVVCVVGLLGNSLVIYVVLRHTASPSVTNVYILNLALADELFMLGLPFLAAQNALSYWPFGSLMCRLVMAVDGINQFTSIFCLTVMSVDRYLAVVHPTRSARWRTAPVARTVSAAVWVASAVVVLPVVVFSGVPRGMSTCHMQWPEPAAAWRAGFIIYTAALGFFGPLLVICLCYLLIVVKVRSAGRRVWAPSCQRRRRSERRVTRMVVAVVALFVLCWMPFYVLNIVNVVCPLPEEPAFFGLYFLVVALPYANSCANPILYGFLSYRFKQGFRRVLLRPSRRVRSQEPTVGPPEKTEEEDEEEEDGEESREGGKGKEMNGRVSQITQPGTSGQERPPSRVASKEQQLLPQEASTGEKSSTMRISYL
# [5] = biological target: Somatostatin receptor type 4 (Homo sapiens, UniProt P31391); test: Displacement of SST14 from human recombinant SST4 receptor; procedure, shortened: as §1
# Sequence of Somatostatin receptor type 4 (P31391 whole entry): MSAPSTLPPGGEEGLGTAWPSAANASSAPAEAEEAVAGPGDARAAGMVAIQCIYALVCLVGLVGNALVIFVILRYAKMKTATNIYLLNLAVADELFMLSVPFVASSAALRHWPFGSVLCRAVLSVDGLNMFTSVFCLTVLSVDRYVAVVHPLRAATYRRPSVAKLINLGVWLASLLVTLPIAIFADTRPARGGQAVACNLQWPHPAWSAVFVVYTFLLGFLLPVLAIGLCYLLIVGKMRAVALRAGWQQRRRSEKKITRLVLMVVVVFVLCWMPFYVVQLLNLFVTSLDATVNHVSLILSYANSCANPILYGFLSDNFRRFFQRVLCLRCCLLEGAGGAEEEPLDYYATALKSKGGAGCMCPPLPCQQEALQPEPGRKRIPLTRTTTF
# [6] = Solubility in phosphate buffer at pH 6.5 by lyophilization solubility assay; assay type: physicochemical
# Procedure, shortened: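 Lyophilized DMSO stock solutions redissolved in 50 mM phosphate buffer, pH 6.5; solubility read spectrophotometrically.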
# [7] = sPermeability by PAMPA; assay type: ADME; settings: read-out: permeability
# Procedure, shortened: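 Parallel artificial membrane permeation; Pe categorized as low (<0.1), medium (0.1–1.0) or high (>1.0).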
# [8] = Octanol-TAPSO partition coefficient, log D at pH 7.4 by spectrophotometry; assay type: physicochemical; settings: octanol/TAPSO buffer
# Procedure, shortened: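 Spectrophotometric log D in 1-octanol/50 mM TAPSO buffer, pH 7.4, containing 5% (v/v) DMSO.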
# [9] = biological target: T1, Somatostatin receptor type 5; test: Antagonist activity at human SST5 receptor expressed in CHO cells assessed as inhibition of forskolin-induced cAMP release by TR-FRET assay; assay type: functional, cell-based
# Procedure, shortened: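 Transfected cells incubated with forskolin, 0.15 nM SST-14 and test compound at varying concentrations; cellular cAMP measured by FRET-based assay. IC50 taken as concentration half-maximally reversing the SST-14 effect, read from concentration-versus-cAMP curves.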
# [10] = Clearance in Wistar rat administered as single dose; assay type: ADME, organism-based; settings: in vivo
# [11] = Volume of distribution at steady state in Wistar rat administered as single dose; assay type: ADME, organism-based; settings: in vivo, read-out: Vdss
# [12] = Terminal half-life in Wistar rat administered as single dose; assay type: ADME, organism-based; settings: in vivo, read-out: beta t1/2 (converted)
# [13] = Oral bioavailability in Wistar rat administered as single dose; assay type: ADME, organism-based; settings: in vivo
# Histamine H1 receptor = Histamine H1 receptor (Homo sapiens, UniProt P35367); test: Binding affinity to human histamine H1 receptor
# Sequence of Histamine H1 receptor (P35367 whole entry): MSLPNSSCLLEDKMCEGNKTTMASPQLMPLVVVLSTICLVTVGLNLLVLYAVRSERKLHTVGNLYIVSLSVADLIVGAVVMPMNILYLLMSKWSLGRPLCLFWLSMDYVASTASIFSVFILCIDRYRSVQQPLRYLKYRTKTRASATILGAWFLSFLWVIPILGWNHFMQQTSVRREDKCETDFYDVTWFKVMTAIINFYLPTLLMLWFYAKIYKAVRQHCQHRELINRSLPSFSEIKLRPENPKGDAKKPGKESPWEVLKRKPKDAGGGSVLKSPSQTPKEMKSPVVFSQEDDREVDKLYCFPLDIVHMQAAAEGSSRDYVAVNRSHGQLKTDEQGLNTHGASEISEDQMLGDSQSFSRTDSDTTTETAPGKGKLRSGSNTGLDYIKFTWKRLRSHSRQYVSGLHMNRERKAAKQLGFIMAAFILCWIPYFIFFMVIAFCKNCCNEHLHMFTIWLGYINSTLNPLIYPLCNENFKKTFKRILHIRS
# Homo sapiens = species on record: Homo sapiens; test: Selectivity ratio of Ki for human histamine H1 receptor to Ki for human SST5 receptor
# [14] = Dissociation constant, pKa by spectrophotometry; assay type: physicochemical
# [15] = biological target: 5-hydroxytryptamine receptor 2B (Homo sapiens, UniProt P41595); test: Binding affinity to human 5HT2B receptor
# Sequence of 5-hydroxytryptamine receptor 2B (P41595 whole entry): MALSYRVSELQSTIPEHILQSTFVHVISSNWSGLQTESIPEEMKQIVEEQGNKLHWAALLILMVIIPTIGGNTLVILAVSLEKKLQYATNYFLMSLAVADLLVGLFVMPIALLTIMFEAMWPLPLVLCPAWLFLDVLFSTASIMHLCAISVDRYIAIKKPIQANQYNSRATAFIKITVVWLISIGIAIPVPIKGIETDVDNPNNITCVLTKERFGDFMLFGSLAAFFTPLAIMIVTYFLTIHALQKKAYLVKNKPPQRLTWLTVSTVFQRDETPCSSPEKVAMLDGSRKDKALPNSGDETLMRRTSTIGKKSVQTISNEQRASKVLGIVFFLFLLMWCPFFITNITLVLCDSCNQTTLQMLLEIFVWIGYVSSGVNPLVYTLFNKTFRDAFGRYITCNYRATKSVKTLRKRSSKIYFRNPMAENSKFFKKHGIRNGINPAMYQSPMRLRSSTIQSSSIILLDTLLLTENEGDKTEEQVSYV
# hERG (KCNH2) = hERG (KCNH2) (Homo sapiens, UniProt Q12809); test: (§2) Inhibition of human ERG expressed in CHO cells by patch clamp technique; assay type: cell-based; settings: human, CHO cells expressing human ERG
# [16] = biological target: Voltage-gated inwardly rectifying potassium channel KCNH2 (Homo sapiens, UniProt Q12809); test: as §2; assay type: cell-based
# Sequence of Voltage-gated inwardly rectifying potassium channel KCNH2 (Q12809 whole entry): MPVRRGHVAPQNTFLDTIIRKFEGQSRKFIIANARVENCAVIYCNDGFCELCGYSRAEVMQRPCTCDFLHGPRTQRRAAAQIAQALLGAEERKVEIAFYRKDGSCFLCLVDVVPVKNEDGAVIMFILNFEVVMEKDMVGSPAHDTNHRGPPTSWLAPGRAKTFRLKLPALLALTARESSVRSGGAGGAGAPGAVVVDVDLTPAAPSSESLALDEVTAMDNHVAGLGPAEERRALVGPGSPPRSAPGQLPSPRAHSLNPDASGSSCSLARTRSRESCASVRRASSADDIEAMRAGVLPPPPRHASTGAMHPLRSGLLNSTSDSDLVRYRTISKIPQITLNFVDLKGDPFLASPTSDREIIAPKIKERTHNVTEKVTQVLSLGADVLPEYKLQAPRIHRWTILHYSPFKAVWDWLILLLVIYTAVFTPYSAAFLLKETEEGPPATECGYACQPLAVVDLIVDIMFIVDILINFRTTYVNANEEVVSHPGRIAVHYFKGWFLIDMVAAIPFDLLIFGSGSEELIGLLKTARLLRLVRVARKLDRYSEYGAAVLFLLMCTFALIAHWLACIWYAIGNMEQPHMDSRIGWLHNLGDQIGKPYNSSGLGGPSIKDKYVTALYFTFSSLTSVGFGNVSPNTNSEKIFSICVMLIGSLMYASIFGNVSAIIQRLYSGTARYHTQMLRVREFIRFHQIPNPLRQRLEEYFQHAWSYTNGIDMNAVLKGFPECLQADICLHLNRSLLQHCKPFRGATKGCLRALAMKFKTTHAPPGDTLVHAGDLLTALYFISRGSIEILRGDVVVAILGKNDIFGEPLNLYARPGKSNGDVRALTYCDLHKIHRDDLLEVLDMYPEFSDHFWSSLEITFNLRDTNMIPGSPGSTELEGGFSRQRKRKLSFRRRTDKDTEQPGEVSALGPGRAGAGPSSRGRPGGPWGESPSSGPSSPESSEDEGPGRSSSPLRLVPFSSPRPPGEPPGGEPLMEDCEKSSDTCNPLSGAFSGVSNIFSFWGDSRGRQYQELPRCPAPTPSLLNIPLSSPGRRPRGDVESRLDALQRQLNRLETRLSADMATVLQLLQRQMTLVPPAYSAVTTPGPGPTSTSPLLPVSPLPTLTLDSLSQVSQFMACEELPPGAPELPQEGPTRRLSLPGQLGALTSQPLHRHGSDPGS
# T1 sequence (P35346 whole entry): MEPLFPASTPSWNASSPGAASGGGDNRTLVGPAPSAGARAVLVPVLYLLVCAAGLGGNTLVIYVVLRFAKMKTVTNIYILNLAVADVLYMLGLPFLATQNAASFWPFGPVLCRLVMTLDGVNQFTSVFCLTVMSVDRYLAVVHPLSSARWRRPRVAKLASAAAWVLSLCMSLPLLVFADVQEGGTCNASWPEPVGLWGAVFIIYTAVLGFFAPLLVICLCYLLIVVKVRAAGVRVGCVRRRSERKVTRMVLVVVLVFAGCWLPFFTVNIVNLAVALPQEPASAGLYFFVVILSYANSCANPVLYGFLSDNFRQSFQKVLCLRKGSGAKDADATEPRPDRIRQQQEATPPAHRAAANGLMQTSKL
SMILES,Ki [1] [µM],Ki [2] [µM],Ki [3] [µM],Ki [4] [µM],Ki [5] [µM],solubility [6] [µg/mL],Papp [7] [×10⁻⁶ cm/s],logD [8],IC50 [9] [µM],clearance [10] [mL/min/kg],Vd [11] [L/kg],half-life [12] [h],bioavailability [13] [%],Ki (Histamine H1 receptor) [µM],Ratio Ki (Homo sapiens),pKa [14],Ki [15] [µM],IC50 (hERG (KCNH2)) [µM],IC50 [16] [µM]
CCOc1cc(CN2CCC(Nc3nc4cc(S(N)(=O)=O)ccc4o3)CC2)cc(OCC)c1N,,1.75,,,,335,,1.62,,,,,,2.6,200,8.28,,,
CCOc1cc(CN2CCC(Nc3nc4ccc(C(=O)O)cc4o3)CC2)ccc1Cl,0.023,> 10,> 10,> 10,> 10,7,3.6,1.39,0.098,27,4.3,3.1,57,,,,,,> 10
CCOc1cc(CN2CCC(Nc3nc4cc(S(N)(=O)=O)ccc4o3)CC2)ccc1OC,0.529,,> 10,> 10,> 10,> 614,1.64,1.51,,103,8.2,1.7,4,0.52,1,8.05,,3.5,
CCOc1cc(CN2CCC(Nc3nc4cc(NC(=O)C5CCC5)ccc4o3)CC2)ccc1OC,0.182,4.95,> 10,> 10,> 10,> 638,1.1,2.64,,,,,,0.923,5.1,,> 10,,
CCOc1cc(CN2CCC(Nc3nc4ccccc4o3)CC2)cc(OC2CCOCC2)c1,0.199,,> 10,> 10,> 10,212,2.05,3.02,,,,,,3.6,18,7.76,0.094,,

# The next lines start with results.
Ki [1] [µM],Ki [2] [µM],Ki [3] [µM],Ki [4] [µM],Ki [5] [µM],solubility [6] [µg/mL],Papp [7] [×10⁻⁶ cm/s],logD [8],IC50 [9] [µM],clearance [10] [mL/min/kg],Vd [11] [L/kg],half-life [12] [h],bioavailability [13] [%],Ki (Histamine H1 receptor) [µM],Ratio Ki (Homo sapiens),pKa [14],Ki [15] [µM],SMILES,IC50 (hERG (KCNH2)) [µM],IC50 [16] [µM]
0.018,> 10,> 10,> 10,> 10,6,2.89,1.33,0.072,20,1.5,2.4,39,,,,,CCOc1cc(CN2CCC(Nc3nc4ccc(C(=O)O)cc4o3)CC2)cc(OCC)c1F,,
,,> 10,> 10,> 10,,,,,84,4.1,0.7,6,,5.2,8.3,0.041,CCOc1cc(CN2CCC(Nc3nc4ccccc4o3)CC2)ccc1OC,< 0.1,
0.003,4.5,> 10,> 10,> 10,14,2.09,1.82,,18,1.8,4.9,12,,> 200,,,CCOc1cc(CN2CCC(Nc3nc4cc(C(=O)O)ccc4o3)CC2)cc(OCC)c1Cl,,> 10
0.008,,> 10,> 10,> 10,148,1.61,2.96,,28,3.3,2.5,38,,,7.72,,CCOc1cc(CN2CCC(Nc3nc4cc(C(N)=O)ccc4o3)CC2)cc(OCC)c1F,,0.43
,,> 10,> 10,> 10,44,0.49,3.44,,,,,,0.266,2.4,7.63,0.074,CCOc1cc(CN2CCC(Nc3nc4ccccc4o3)CC2)ccc1Cl,,
0.252,,> 10,> 10,> 10,32,2.45,2.78,,,,,,1.37,5.5,7.61,> 10,CCOc1cc(CN2CCC(Nc3nc4cc(Cl)c(S(N)(=O)=O)cc4o3)CC2)ccc1F,,
